This is a sample that favours compounds with a hit; in the whole collection about 1.9% have one here.
M5 antag = antagonists of human muscarinic M5 receptor (CHRM5); P08912; CHO-hM5 cells, Fluo-8 calcium fluorescence, ACh EC80; inhibition, % at 3 µM; 0.59% of 360,000 active;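 active means inhibition above a per-plate cutoff, the mean of that plate's test compounds plus 3 SD, cut at about 27% in these data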;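 further: 0% = acetylcholine EC80 with DMSO and 100% = DMSO without agonist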
M4 PAM = potentiates acetylcholine response at human M4 receptor. CHO-K1 hM4/Gqi5, Fluo-8 calcium fluorescence, ACh EC20; 0% = ACh EC20, 100% = maximal ACh. activation, % at 3 µM. 0.4% of 360,000 active;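 active means activation above its plate's cutoff, the mean activation of sample wells plus 3 SD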
Target sequence (P08173 whole entry, looked up): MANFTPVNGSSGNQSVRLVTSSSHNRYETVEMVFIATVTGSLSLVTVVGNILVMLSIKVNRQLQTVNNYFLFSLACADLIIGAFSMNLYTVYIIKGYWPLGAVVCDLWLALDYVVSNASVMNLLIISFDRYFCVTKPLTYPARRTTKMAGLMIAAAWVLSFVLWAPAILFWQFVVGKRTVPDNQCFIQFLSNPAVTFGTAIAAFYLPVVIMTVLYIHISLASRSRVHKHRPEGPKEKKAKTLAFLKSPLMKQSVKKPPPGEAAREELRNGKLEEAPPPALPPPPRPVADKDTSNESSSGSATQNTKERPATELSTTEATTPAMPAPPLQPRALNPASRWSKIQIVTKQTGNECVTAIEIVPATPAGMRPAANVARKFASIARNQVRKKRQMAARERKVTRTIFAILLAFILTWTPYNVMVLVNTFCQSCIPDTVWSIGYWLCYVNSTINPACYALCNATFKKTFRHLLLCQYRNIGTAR
CHRM4 agonist = agonists of human muscarinic M4 receptor (CHRM4) | 0.14% of 360,000 active | AID 624127 | CHO-K1 hM4/Gqi5, Fluo-8 calcium fluorescence; vehicle 0%, full acetylcholine response 100% | activation, % at 3 µM;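 active means activation above the run mean over all test wells plus 3 SD, cut at about 32% in these data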;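 further: peak over basal fluorescence ratio per well then scaled between controls; 0% = DMSO wells and 100% = acetylcholine at EC100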
M5 PAM = positive allosteric modulators of human muscarinic M5 receptor; CHO-K1 hM5, Fluo-8 calcium, ACh EC20 PAM; 0% = ACh EC20, 100% = ACh EC100; activation, % at 3 µM; AID 624038; P08912; 0.3% of 360,000 active;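 active means activation above the run cutoff, the mean activation of all test compounds plus 3 SD, cut at about 18% in these data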
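Assay system – human M5 receptor in CHO-K1 cells · Read-out – % activation, ACh-normalized · Technique – Fluo-8 calcium fluorescence · Dosing – single-point, 3 µM nominal · Incubation – Fluo-8 loading 80 min at 37 °C plus 30 min room temperature · Repeats – singlicate, one well per test compound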
M4 antag = CHRM4 antagonism in calcium assay; P08173; CHO-hM4 cells, ACh EC80, Fluo-8 calcium fluorescence; inhibition, % at 3 µM; 0.73% of 360,000 active;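 active means inhibition above its plate's cutoff, the mean inhibition of sample wells plus 3 SD, cut at about 27% in these data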;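 further: 0% = acetylcholine EC80 with DMSO and 100% = DMSO without agonist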
CHRM5 agonist = CHRM5 agonism in calcium assay | AID 624037 | CHO-K1 hM5 cells, Fluo-8 calcium fluorescence; 0% DMSO wells, 100% maximal acetylcholine response | activation, % at 3 µM | 0.19% of 360,000 active | P08912;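 active means activation above the run's mean over test compounds plus 3 SD, cut at about 23% in these data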;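 further: signal is peak over basal fluorescence ratio across the kinetic read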
* hit, by the source's call.

How did CCc1cc(=O)oc2cc(OCC(=O)O)c(Cl)cc12 do in these assays?
M5 antag: -8; M4 PAM: 5; CHRM4 agonist: 1; M5 PAM: 20*; M4 antag: 12; CHRM5 agonist: -9

How did O=C1CSC(=S)N1c1ccc(F)c(Cl)c1 do in these assays?
M5 antag: 33*; M4 PAM: -7; CHRM4 agonist: 12; M5 PAM: -12; M4 antag: 4; CHRM5 agonist: 6

How did COc1ccc(N2CCN(c3ccc(NC(=O)c4ccc5c(c4)OCO5)cc3C#N)CC2)cc1 do in these assays?
M5 antag: -2; M4 PAM: 29*; CHRM4 agonist: 1; M5 PAM: 7; M4 antag: -10; CHRM5 agonist: -2

What do the screens show for `CCC1(c2ccc(F)cc2)NC(=O)N(CC(=O)Nc2cccc(S(=O)(=O)N3CCOCC3)c2)C1=O` (stereo not drawn)?
M5 antag: 0; M4 PAM: 10; CHRM4 agonist: 1; M5 PAM: 8; M4 antag: -10; CHRM5 agonist: 3

Results for CCOc1ccc(Nc2cc(C)nc3c(C)cccc23)cc1 ?
M5 antag: -11; M4 PAM: -4; CHRM4 agonist: 1; M5 PAM: 20*; M4 antag: -2; CHRM5 agonist: 0

How did CCCCNC(=S)Nc1ccc(Cl)cc1 do in these assays?
M5 antag: 4; M4 PAM: -4; CHRM4 agonist: 7; M5 PAM: -9; M4 antag: 4; CHRM5 agonist: 4

How did CC1CN(c2ccc(Oc3ccccc3)cc2)c2nc3c(c(=O)[nH]c(=O)n3C)n2C1 (stereo not drawn) do in these assays?
M5 antag: -2; M4 PAM: 17*; CHRM4 agonist: 1; M5 PAM: 10; M4 antag: -11; CHRM5 agonist: -1

What do the screens show for `CCC(=O)c1ccc(OCC(=O)Nc2cccc(S(=O)(=O)N(C)c3ccccc3)c2)cc1`?
M5 antag: 34*; M4 PAM: -11; CHRM4 agonist: 27; M5 PAM: -41; M4 antag: 29*; CHRM5 agonist: 1

Results for CCCc1nc2c(=O)[nH]c3ccccc3c2o1 ?
M5 antag: 1; M4 PAM: 10; CHRM4 agonist: 1; M5 PAM: 19*; M4 antag: -9; CHRM5 agonist: 0

How did Cc1ccc(S(=O)(=O)Nc2cccc3ncccc23)s1 do in these assays?
M5 antag: 26; M4 PAM: -2; CHRM4 agonist: 2; M5 PAM: -16; M4 antag: 28*; CHRM5 agonist: -10

What do the screens show for `O=C(NCc1nc2ccccc2[nH]1)C1=C[C@H](c2ccc(C(F)(F)F)cc2)C[C@H](OCCCCO)O1`?
M5 antag: 11; M4 PAM: 0; CHRM4 agonist: 1; M5 PAM: -1; M4 antag: 9; CHRM5 agonist: 0

Results for Cc1ccc(S(=O)(=O)N2CCOCC2)cc1NC(=O)COC(=O)C1CCC1 ?
M5 antag: -1; M4 PAM: 3; CHRM4 agonist: 2; M5 PAM: 1; M4 antag: -9; CHRM5 agonist: 0

What do the screens show for `CC(CCc1ccccc1)NC(=O)COC(=O)c1cccnc1Cl` (stereo not drawn)?
M5 antag: 8; M4 PAM: 8; CHRM4 agonist: 2; M5 PAM: 5; M4 antag: -5; CHRM5 agonist: 2

Results for O=[N+]([O-])c1ccccc1N/N=C/c1c[nH]c2ccccc12 ?
M5 antag: -1; M4 PAM: 5; CHRM4 agonist: 1; M5 PAM: -1; M4 antag: 1; CHRM5 agonist: -4

Results for CC(=O)Nc1ccc(S(=O)(=O)CCC#N)cc1 ?
M5 antag: 10; M4 PAM: 7; CHRM4 agonist: 1; M5 PAM: 40*; M4 antag: -7; CHRM5 agonist: -5

How did O=[N+]([O-])c1cccc(OCCCN2CCC(Cc3ccccc3)CC2)c1 do in these assays?
M5 antag: 6; M4 PAM: -17; CHRM4 agonist: 14; M5 PAM: -32; M4 antag: 38*; CHRM5 agonist: -25

Results for Cc1c(OCc2ccccc2)c(=O)ccn1Cc1ccc(Cl)cc1 ?
M5 antag: 1; M4 PAM: 4; CHRM4 agonist: 0; M5 PAM: -8; M4 antag: 0; CHRM5 agonist: -4

What do the screens show for `CCCNC(=O)C1(C)CCCN(C(=O)Cc2cccc(OC)c2)C1` (stereo not drawn)?
M5 antag: 7; M4 PAM: 0; CHRM4 agonist: 0; M5 PAM: -6; M4 antag: 8; CHRM5 agonist: 0

What do the screens show for `N#Cc1c(-c2ccccc2)c(-c2ccccc2)n(Cc2ccco2)c1NC(=O)c1cccs1`?
M5 antag: 0; M4 PAM: -1; CHRM4 agonist: -1; M5 PAM: 29*; M4 antag: -2; CHRM5 agonist: 0

What do the screens show for `CC1CCN(C(=O)Cn2nnc(-c3ccc(C(C)C)cc3)n2)CC1`?
M5 antag: -1; M4 PAM: -1; CHRM4 agonist: 4; M5 PAM: -2; M4 antag: -8; CHRM5 agonist: 2

Results for CC(=O)[C@@]1(O)Cc2c(O)c3c(c(O)c2[C@H](O[C@H]2C[C@H](N)[C@H](O)[C@H](C)O2)C1)C(=O)c1ccccc1C3=O ?
M5 antag: 8; M4 PAM: 0; CHRM4 agonist: 36*; M5 PAM: -2; M4 antag: 10; CHRM5 agonist: 26*

How did COc1cc(/C=N/N2CCCCC2)cc(OC)c1O do in these assays?
M5 antag: -3; M4 PAM: 0; CHRM4 agonist: 3; M5 PAM: 0; M4 antag: 2; CHRM5 agonist: 11

How did CC(C)(C)S(=O)N1Cc2cc(C(=O)Nc3ccc(-c4ccccc4)cc3)nc(-c3cccc(-c4cc5ccccc5o4)c3)c2[C@@H]1CCO (stereo partly drawn) do in these assays?
M5 antag: -5; M4 PAM: 21*; CHRM4 agonist: 1; M5 PAM: 12; M4 antag: -8; CHRM5 agonist: 4

Results for CCOc1ccccc1NC1=C(OC)C(=O)C(Nc2ccccc2OCC)=C(OC)C1=O ?
M5 antag: 6; M4 PAM: -2; CHRM4 agonist: 0; M5 PAM: -8; M4 antag: -2; CHRM5 agonist: 2

What do the screens show for `O=C(COc1ccccc1)NC1CCS(=O)(=O)C1` (stereo not drawn)?
M5 antag: -3; M4 PAM: 1; CHRM4 agonist: 1; M5 PAM: 6; M4 antag: -6; CHRM5 agonist: 1

What do the screens show for `Cc1cc(O)c(C(C)C)cc1N=Cc1ccc(N(C)C)cc1`?
M5 antag: 12; M4 PAM: 7; CHRM4 agonist: 0; M5 PAM: 5; M4 antag: -11; CHRM5 agonist: -2
